Our source for the IC50 values is ChEMBL document CHEMBL1135806, “Synthesis, biological evaluation, and quantitative structure-activity relationship analysis of new Schiff bases of hydroxysemicarbazide as potential antitumor agents” (J Med Chem, 2002).

Molecules are shown by their SMILES. pIC50: −log10 of the molar value.

For the test, the system named is L1210. Put plainly: Activity against lymphocytic murine leukemia cell line L1210 using MTS/PES microculture tetrazolium assay. Type of test: functional, cell-based. Conditions: Mus musculus. The procedure, abridged: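 L1210 cells kept in RPMI-1640 with 10% FBS and penicillin/streptomycin, 37 °C, 5% CO2. Seeded at 1×10^5/mL. DMSO stocks diluted in medium to six concentrations, 2×10⁻³ to 1×10⁻⁸ M, in triplicate; final DMSO 1% at top dose, otherwise <0.25%. Incubated 65 h, then MTS/PES for 3 h, A490. Inhibition relative to DMSO control; IC50 by probit regression; repeated at least twice.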
Take `O=C(NO)N/N=C/c1cccc([N+](=O)[O-])c1`: the pIC50 is 3.40.
`COc1ccc(/C=N/NC(=O)NO)c(O)c1` gave a pIC50 of 4.22.
For `O=C(NO)N/N=C/c1cccc(C(F)(F)F)c1` the value was 4.40; for `O=C(NO)N/N=C/c1ccc(O)c(O)c1O`, 5.57.
As to `O=C(NO)N/N=C/c1c[nH]c2ccccc12`, the pIC50 is 3.32.
As for `O=C(NO)N/N=C/c1cc(I)cc(I)c1O`, the pIC50 was 5.33.
As for `O=C(NO)N/N=C/c1cccc(I)c1`, the figure is 4.09; as for `O=C(NO)N/N=C/c1coc2c(Cl)cc(Cl)cc2c1=O`, 4.55.
The compound `CC(C)c1ccc2occ(/C=N/NC(=O)NO)c(=O)c2c1` had a pIC50 of 4.49.
For `COc1cc(O)c(/C=N/NC(=O)NO)c(OC)c1` the value was 4.04; for `COc1ccc(OC)c(/C=N/NC(=O)NO)c1`, 4.52.
As for `COc1cccc(/C=N/NC(=O)NO)c1`, the figure is 3.43; as for `O=C(NO)N/N=C/c1ccc(-c2ccccc2)cc1`, 4.37; as for `O=C(NO)N/N=C/c1cc(Br)ccc1O`, 5.00.
For `Cc1cccc(/C=N/NC(=O)NO)n1` the value was 3.05; for `O=C(NO)N/N=C/c1c2ccccc2c(Cl)c2ccccc12`, 5.27; for `CC(=O)Nc1ccc(/C=N/NC(=O)NO)cc1`, 3.02.
As to `O=C(NO)N/N=C/c1ccc(O)cc1O`, the pIC50 is 3.88.
For `O=C(NO)N/N=C/c1cc([N+](=O)[O-])cc([N+](=O)[O-])c1O` the value was 3.09; for `O=C(NO)N/N=C/c1cc(Cl)cc(Cl)c1O`, 5.19; for `O=C(NO)N/N=C/c1cccnc1`, 3.22.
In turn, `O=C(NO)N/N=C/c1ccc2c(c1)OCCO2` gave a pIC50 of 3.75.
`COc1cc(Br)cc(/C=N/NC(=O)NO)c1O` had a pIC50 of 4.42.
`N#Cc1ccc(/C=N/NC(=O)NO)cc1` showed a pIC50 of 3.68.
For `CN(C)c1ccc(/C=N/NC(=O)NO)cc1` the value was 3.35.
As for `NNC(N)=O` [HYDRAZINECARBOXAMIDE], the negative-log IC50 (pIC50) is under 2.66.
For `O=C(NO)N/N=C/c1cc(Br)cc(Br)c1O` the value was 5.14.
For `O=C(NO)N/N=C/c1ccc([N+](=O)[O-])s1` the value was 4.97; for `O=C(NO)N/N=C/c1ccc(OCc2ccccc2)cc1`, 4.32.
Compound `NNC(=O)NO` gave a pIC50 of 3.55.
For `COc1ccc(/C=N/NC(=O)NO)cc1` the value was 3.50.
As for `Cc1c2ccccc2c(/C=N/NC(=O)NO)c2ccccc12`, the figure is 5.36.
